Shown are actives, neighbours in structure and some others; about 2.7% of the full set was active somewhere.
TPT1 inhibitor: Candida albicans TPT1 enzyme inhibitors, primary screen, biochemical, fluorescence polarization; tRNA 2'-phosphotransferase TPT1 (Candida albicans SC5314); recombinant caTPT1, FP RNA substrate dephosphorylation; inhibition, % at 5 µM; 300,000 compounds, 0.81% hits;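 active = inhibition above the mean of all tested compounds plus 3 SD, set per screening campaign, cut at about 24% in these data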
CSN deneddyl inh: inhibitors of CSN-mediated cullin deneddylation, primary screen, biochemical, fluorescence polarization, uHTS. Purified CSN, SCF-Nedd8-OG deneddylation. COP9 signalosome complex subunit 5 (Homo sapiens), Q92905. 360,000 compounds, 0.38% hits. inhibition, % at 12.5 µM;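 active = pattern-corrected inhibition above about 35%, with an unprinted fluorescence ratio check between 0.5 and 1.5, limit read from the data, passing the limit was not always enough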
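Assay system: HEK293T-derived human Csn5 enzyme; quantity: 0.24 nM enzyme; medium: Tris/NaCl/DTT buffer, pH 7.5; also added: substrate SCFSkp2-Nedd8OG, 10 nM; doses: 12.5 µM compound; schedule: 90 min reaction at room temperature; signal: FP; read-out: % inhibition of substrate cleavage by Csn5; benchmarks: substrate-only high control, full reaction low control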
PP1 counter: PP1-alpha phosphatase inhibitors, primary screen, counter-screen for PP5 inhibitor project, biochemical, fluorescence, OMFP substrate, single point | Serine/threonine-protein phosphatase PP1-alpha catalytic subunit (Homo sapiens), P62136 | purified PP1alpha | inhibition, % at 6.7 µM | 320,000 compounds, 0.9% hits;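 active = inhibition above the mean inhibition of all tested compounds plus 3 SD, computed separately for each screening campaign, cut at about 15% in these data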
Target sequence (P62136 whole entry, looked up): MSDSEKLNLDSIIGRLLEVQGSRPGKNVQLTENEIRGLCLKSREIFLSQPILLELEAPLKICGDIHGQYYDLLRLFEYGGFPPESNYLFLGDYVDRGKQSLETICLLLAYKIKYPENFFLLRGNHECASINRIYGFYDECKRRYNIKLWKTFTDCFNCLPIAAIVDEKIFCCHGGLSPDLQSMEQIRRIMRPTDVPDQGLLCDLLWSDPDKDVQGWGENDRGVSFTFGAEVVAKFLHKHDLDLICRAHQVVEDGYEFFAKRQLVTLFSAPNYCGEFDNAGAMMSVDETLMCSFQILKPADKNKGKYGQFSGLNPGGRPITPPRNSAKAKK
HNF4A DNA FP: change in binding of human HNF4A to DNA, primary screen, biochemical, fluorescence polarization, FITC-DNA; 1 h; Hepatocyte nuclear factor 4-alpha (Homo sapiens), P41235; AID 1224865, 2016; activity change, % at 10 µM; 360,000 compounds, 0.3% hits; in the data active = activity change above about 30%, passing the limit was not always enough
NadD block: inhibitors of S. aureus NadD, primary screen, biochemical, colorimetric, uHTS. purified NadD enzyme, colorimetric absorbance read-out. inhibition, % at 20 µM. 360,000 compounds, 0.78% hits. AID 602399, 2012; in the data active = inhibition above about 26%
Rpn11 block: Rpn11 (PSMD14) deubiquitinase inhibitors, primary screen, biochemical, fluorescence polarization, uHTS. 26S proteasome non-ATPase regulatory subunit 14 (Homo sapiens), O00487. human 26S proteasome, Ub4-pepOG fluorescence polarization; 20S core pre-blocked with epoxomicin. inhibition, % at 20 µM. 360,000 compounds, 0.59% hits. AID 588493, 2011;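 active = inhibition at 20 µM, scaled to each plate's controls, above about 33%, limit read from the data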
Target sequence (O00487 whole entry, looked up): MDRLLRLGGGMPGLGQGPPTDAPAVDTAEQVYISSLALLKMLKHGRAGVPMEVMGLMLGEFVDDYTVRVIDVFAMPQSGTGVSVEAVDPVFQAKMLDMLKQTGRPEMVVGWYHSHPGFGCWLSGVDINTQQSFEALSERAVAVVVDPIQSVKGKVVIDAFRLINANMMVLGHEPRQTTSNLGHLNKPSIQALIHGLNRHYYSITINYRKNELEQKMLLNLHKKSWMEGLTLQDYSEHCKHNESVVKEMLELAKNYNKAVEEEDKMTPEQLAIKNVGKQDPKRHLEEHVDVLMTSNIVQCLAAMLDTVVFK
Of the large screens only hits and unclear results are named; the others gave an inactive call.

c1cc2c(cc1Nc1nc(-c3ccc4c(c3)OCO4)cs1)OCCO2	NadD block 40
CN(C)CCCNC(=O)C[C@H]1C[C@H](C(=O)N2CCCCC2)[C@@]2(CCc3ccccc3)c3[nH]c4cc(-c5ccco5)ccc4c3CCN2C1=O	none (no result: TPT1 inhibitor, PP1 counter)
O=C1N=C(N2CCN(c3ccccc3)CC2)S/C1=C\c1cn[nH]c1-c1ccccc1	NadD block 47.7
Cc1cc(-c2csc(NC(=O)c3ccc(=O)n(C)n3)n2)c(C)n1CC1CCCO1 (centres undefined)	PP1 counter 16.0
CNC[C@@H]1Oc2ccc(NS(=O)(=O)c3ccc(OC)cc3)cc2CC(=O)N([C@H](C)CO)C[C@@H]1C	none (no result: TPT1 inhibitor, PP1 counter)
CCc1nc2ccc(C(=O)N3CCCCC3)cn2c1N(CCC(C)C)CCN(C)C	none (no result: TPT1 inhibitor, PP1 counter)
COc1ccccc1NC(=O)C1=C(C)NC(SCC(=O)c2ccccc2)=C(C#N)C1c1ccco1 (centres undefined)	NadD block 36.5 (no result: TPT1 inhibitor, PP1 counter)
CCc1noc(C)c1C(=O)N1CC(C)SC1=Nc1ccc(Cl)cc1 (centres undefined)	none (no result: TPT1 inhibitor)
Cc1ccc2nnc(Cl)n2n1	none
Cc1ccc(/C=C2/SC(=S)N(C3CCCCC3)C2=O)o1	HNF4A DNA FP 34, Rpn11 block 102
CSc1cccc(NC(=O)CNC(=O)c2ccc3c(c2)OCO3)c1	none
O=C(C1=C[C@@H](c2csc3ccccc23)C[C@@H](OCc2ccc(CO)cc2)O1)N1CCN(Cc2ccc3c(c2)OCO3)CC1	PP1 counter 15.8
Cc1cc(=O)oc(C)c1C(=O)n1nc(C)c2c1C[C@@H]1[C@H]2C1(C)C	HNF4A DNA FP 52
O=C(CSc1ccccc1)NNC(=O)c1ccccc1O	none
COc1ccc(/C=N/Nc2ncc(Br)cn2)c(OC)c1	CSN deneddyl inh 62 (not shown: Rpn11 block)
CCCCCCCC(=O)N/N=C(\C)c1cccnc1	CSN deneddyl inh 58
Nc1nccc(/C=C/c2c(F)cccc2Cl)n1	none
COC(=O)Cc1c(O)ccn(CCc2c[nH]c3ccccc23)c1=O	CSN deneddyl inh 74
CC1CCCCN1S(=O)(=O)c1ccc(C(=O)Nc2nnc(-c3ccccc3Cl)o2)cc1 (centres undefined)	none
Cc1ccc2[nH]c3nc(N/N=C/c4cccc(O)c4)nnc3c2c1	PP1 counter 16.5
CC[C@]12c3[nH]c4cc(-c5ccco5)ccc4c3CCN1C(=O)[C@@H](CC(=O)NCC13CC4CC(CC(C4)C1)C3)C[C@@H]2C(=O)N1CCN(C(=O)C2CC2)CC1	none (no result: TPT1 inhibitor, PP1 counter)
Cc1[nH]c2ccccc2c1CCNC(=O)c1ccc2c(c1[N+](=O)[O-])C(=O)c1ccccc1C2=O	NadD block 40
COc1cccc(C2C(C(=O)c3cc4ccccc4o3)=C(O)C(=O)N2CCN2CCOCC2)c1 (centres undefined)	none
O=C(COc1ccc(F)cc1)Nc1cc(S(=O)(=O)N2CCCCC2)ccc1N1CCCCC1	PP1 counter 16
CN(C)c1ccc(C(=O)/C=C/c2ccc(Br)cc2)cc1	none
C=CCn1c(COc2ccccc2-c2ccccc2)nnc1SCC(=O)NC(=O)NCc1ccco1	PP1 counter 16.1
CC1(C(=O)Nc2ccccc2)Cc2c(-c3cccc(C(F)(F)F)c3)ccnc2O1 (centres undefined)	none (no result: TPT1 inhibitor, PP1 counter)
CCOC(=O)C1=CCC(c2ccccc2)N(S(=O)(=O)c2ccccc2C)C1 (centres undefined)	CSN deneddyl inh 91.7 (no result: TPT1 inhibitor, PP1 counter)
N=C1/C(=C\c2ccc(-c3cc(Cl)cc(Cl)c3)o2)C(=O)N=C2SC=C(c3ccccc3)N12	none
Cc1cc(N2C(=O)C(O)=C(C(=O)c3ccco3)C2c2cccc(Cl)c2)no1 (centres undefined)	none
N#Cc1cc(N2CCCCC2)c([N+](=O)[O-])cc1C#N	none
Cc1sc(NC(=S)NC(=O)c2ccccc2)c(C#N)c1C	none
N#C/C(=C\c1ccc(-c2ccccc2[N+](=O)[O-])o1)C(N)=O	none
O=C(Nc1ccc(OCC(=O)N2CCOCC2)cc1)c1cncc(Br)c1	CSN deneddyl inh 80
O=C1N/C(=N/O)S/C1=C/c1cccc([N+](=O)[O-])c1	none
CCOC(=O)C(C)Sc1ncc(-c2ccc(Cl)cc2)cn1 (centres undefined)	HNF4A DNA FP 72.9
CC1(C(=O)NS(=O)(=O)c2cccc(Cl)c2)CCN1C(=O)C1(c2ccc(Cl)cc2)CCC1 (centres undefined)	none (no result: TPT1 inhibitor, PP1 counter)
COc1cc(C(=O)NCCCc2nc3ccccc3n2Cc2cc(C)ccc2C)cc(OC)c1OC	HNF4A DNA FP 37
CC(C)(C)c1ccc(Cn2nnc3c(=O)[nH]c(C4CCCN(C(=O)c5cccs5)C4)nc32)cc1 (centres undefined)	PP1 counter 15.6
O=[N+]([O-])c1cc(C(F)(F)F)cc([N+](=O)[O-])c1NCCCN1CCOCC1	HNF4A DNA FP 62.3
Cc1ccc(C2=NN=C(NC(=O)CSc3nnc4c5ccccc5n(C)c4n3)SC2)cc1	PP1 counter 22, NadD block 82
COc1cc(/C=C2/SC(=S)N(CC(=O)O)C2=O)ccc1OCC(=O)Nc1ccc(C)c(C)c1	NadD block 30
CCCOc1ccc(OCCSc2ncccn2)cc1	PP1 counter 16
Cc1cc(C)cc(NC(=S)Nc2cccc3cnccc23)c1	CSN deneddyl inh 37.1 (no result: TPT1 inhibitor, PP1 counter)
COc1cccc(NC(=O)CCC(=O)NCc2ccco2)c1	CSN deneddyl inh 69.9
CCOc1ccccc1NC(=O)COC(=O)CCOc1cc(C)ccc1C	none
COc1ccccc1-c1nnc(NC(=O)c2ccc(S(=O)(=O)N(C)CC3CCCO3)cc2)o1 (centres undefined)	PP1 counter 16.8
CCc1ccc(NC(=O)C(C)OC(=O)Cn2[nH]c(=O)c3ccccc3c2=O)cc1 (centres undefined)	none (no result: TPT1 inhibitor, PP1 counter)
O=C(NCc1ccco1)c1ccc2nc([C@@H]3O[C@H](CO)[C@H](O)[C@H](O)[C@H]3O)[nH]c2c1	none (no result: TPT1 inhibitor, PP1 counter)
CC1SCC(NC(=O)c2ccc(Cl)cc2)CS1 (centres undefined)	none
COc1ccc(Cl)cc1NC(=O)COC(=O)c1cc(NS(=O)(=O)c2cccs2)ccc1O	NadD block 33
O=c1cc(CN2CCN(c3ccccc3F)CC2)c2ccccc2o1	none (no result: TPT1 inhibitor, PP1 counter)
CC1CCCC(C)N1C(=O)CSc1nc(N)cc(N)n1 (centres undefined)	HNF4A DNA FP 53.3
CCOC(=O)Cn1c(-c2ccc(OC)cc2)c(-c2ccc(OC)cc2)nnc1=O	HNF4A DNA FP 33
N#C/C(=C/c1cn(-c2ccccc2)nc1-c1cccc(S(=O)(=O)N2CCOCC2)c1)C(=O)NCc1ccco1	none
